Reference: ChEMBL document CHEMBL1137592, “3-[2-((2S)-2-cyano-pyrrolidin-1-yl)-2-oxo-ethylamino]-3-methyl-butyramide analogues as selective DPP-IV inhibitors for the treatment of type-II diabetes” (Bioorg Med Chem Lett, 2007)
Calls of active or inactive are those of the source. The rule behind the calls is not given here.

What was measured:
[1] = target: T1, Prolyl endopeptidase FAP (Homo sapiens, UniProt Q12884); test: In vitro inhibition of FAP, seprase
T1 sequence (Q12884 whole entry): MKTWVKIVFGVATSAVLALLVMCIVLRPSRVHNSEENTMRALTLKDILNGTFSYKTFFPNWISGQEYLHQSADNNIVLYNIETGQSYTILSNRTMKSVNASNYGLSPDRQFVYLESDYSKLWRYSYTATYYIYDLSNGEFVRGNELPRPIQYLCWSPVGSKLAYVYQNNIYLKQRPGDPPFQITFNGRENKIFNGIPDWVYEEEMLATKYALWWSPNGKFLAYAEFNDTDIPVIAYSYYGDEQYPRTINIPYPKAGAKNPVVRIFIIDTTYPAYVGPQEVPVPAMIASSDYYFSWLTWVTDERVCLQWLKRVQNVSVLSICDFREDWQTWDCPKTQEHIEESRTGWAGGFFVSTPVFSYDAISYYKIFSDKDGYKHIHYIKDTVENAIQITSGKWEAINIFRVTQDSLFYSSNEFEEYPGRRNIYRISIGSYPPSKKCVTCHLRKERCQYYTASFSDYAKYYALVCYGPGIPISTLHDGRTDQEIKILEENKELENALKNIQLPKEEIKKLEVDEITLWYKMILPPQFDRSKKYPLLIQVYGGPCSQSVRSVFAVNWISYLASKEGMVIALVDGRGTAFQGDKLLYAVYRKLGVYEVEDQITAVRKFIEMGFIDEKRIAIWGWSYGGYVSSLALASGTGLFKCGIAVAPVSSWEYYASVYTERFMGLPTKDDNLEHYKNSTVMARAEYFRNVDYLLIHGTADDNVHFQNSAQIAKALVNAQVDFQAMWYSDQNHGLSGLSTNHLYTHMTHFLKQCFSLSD
How it was run: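 FAP cDNA was cloned into the pBacPAC8-CD5 vector, then the enzyme was expressed and purified. Activity was measured with Gly-Pro-pNA as substrate at 6 mM.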

[2] = target: Dipeptidyl peptidase 2 (Homo sapiens, UniProt Q9UHL4); test: In vitro inhibition of DPP-II
[3] = target: Dipeptidyl peptidase 8 (Homo sapiens, UniProt Q6V1X1); test: In vitro inhibition of DPP-8
[4] = species on record: Rattus norvegicus; conditions: 10 mg/kg
[5] = target: Dipeptidyl peptidase 4 (Rattus norvegicus) (UniProt P14740); test: Ex vivo inhibition of plasma DPP-4 activity in rats 8 hours after 10 mg/kg oral dose; type: functional, organism-based; parameters: dose 10 mg/kg; conditions: at 10 mg/kg
How it was run: (§1)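 Adult male Wistar rats got a single oral gavage dose of 10 mg/kg at 0 h. Blood was collected over time and plasma DPP-IV activity was read as the cleavage rate of Gly-Pro-AMC. Means ± SEM, n = 4/group.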

[6] = target: Dipeptidyl peptidase 4 (Rattus norvegicus) (UniProt P14740); test: Ex vivo inhibition of plasma DPP-4 activity in rats 30 minutes after 10 mg/kg oral dose; type: functional, organism-based; parameters: dose 10 mg/kg; conditions: at 10 mg/kg; how it was run: as §1

Sequence of Dipeptidyl peptidase 8 (Q6V1X1 whole entry): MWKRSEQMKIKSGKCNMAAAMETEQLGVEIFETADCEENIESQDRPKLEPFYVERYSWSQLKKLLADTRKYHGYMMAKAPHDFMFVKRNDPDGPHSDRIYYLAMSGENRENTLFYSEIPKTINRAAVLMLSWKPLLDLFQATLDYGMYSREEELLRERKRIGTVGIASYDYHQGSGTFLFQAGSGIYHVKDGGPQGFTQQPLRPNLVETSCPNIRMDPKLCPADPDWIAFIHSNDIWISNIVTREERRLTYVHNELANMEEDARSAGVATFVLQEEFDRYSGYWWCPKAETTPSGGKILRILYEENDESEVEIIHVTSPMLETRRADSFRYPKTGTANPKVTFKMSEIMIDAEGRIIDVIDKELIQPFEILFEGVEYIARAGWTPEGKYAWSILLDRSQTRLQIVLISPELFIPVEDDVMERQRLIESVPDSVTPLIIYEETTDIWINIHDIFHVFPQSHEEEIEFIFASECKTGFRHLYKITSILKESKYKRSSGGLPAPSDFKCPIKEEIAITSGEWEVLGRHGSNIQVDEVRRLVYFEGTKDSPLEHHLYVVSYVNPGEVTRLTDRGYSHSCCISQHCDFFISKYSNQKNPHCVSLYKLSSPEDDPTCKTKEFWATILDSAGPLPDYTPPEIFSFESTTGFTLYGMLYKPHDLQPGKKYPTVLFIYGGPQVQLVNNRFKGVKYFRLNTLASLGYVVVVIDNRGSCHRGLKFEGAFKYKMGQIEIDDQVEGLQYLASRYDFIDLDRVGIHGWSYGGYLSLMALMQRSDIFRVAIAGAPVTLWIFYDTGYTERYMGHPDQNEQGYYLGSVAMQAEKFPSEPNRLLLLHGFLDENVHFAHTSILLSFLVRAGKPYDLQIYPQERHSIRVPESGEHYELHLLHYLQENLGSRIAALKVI
Sequence of Dipeptidyl peptidase 4 (Rattus norvegicus) (P14740 whole entry, looked up): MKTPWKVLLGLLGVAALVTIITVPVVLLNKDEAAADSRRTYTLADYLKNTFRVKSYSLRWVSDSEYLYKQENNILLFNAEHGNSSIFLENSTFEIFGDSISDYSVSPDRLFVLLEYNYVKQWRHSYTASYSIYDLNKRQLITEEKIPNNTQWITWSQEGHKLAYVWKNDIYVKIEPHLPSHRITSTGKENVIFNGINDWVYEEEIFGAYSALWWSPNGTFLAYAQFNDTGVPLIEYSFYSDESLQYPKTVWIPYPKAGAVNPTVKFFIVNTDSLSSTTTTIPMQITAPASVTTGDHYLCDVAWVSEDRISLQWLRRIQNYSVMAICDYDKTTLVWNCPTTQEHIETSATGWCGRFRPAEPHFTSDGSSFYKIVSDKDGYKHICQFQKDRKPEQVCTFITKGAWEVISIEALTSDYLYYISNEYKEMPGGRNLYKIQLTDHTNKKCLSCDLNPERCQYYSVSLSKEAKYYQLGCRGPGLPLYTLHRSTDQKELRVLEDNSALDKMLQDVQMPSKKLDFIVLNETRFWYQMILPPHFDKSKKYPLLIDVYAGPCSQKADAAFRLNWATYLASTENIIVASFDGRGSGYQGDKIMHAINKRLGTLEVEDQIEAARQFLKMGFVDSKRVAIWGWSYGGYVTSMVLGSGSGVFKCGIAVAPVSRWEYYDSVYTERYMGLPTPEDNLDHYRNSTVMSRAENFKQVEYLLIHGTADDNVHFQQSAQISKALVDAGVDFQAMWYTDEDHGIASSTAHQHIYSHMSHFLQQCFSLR

SMILES | IC50 [1] [µM] | IC50 [2] [µM] | IC50 [3] [µM] | inhibition [5] [%] | inhibition [6] [%] | inhibition [4]
CC(C)(CC(=O)NCCc1ccccn1)NCC(=O)N1CCC[C@H]1C#N | > 20 | > 20 | > 20 | – | – | Active
CC(C)(CC(=O)NCCc1cccc(C(F)(F)F)c1)NCC(=O)N1CCC[C@H]1C#N | > 20 | > 20 | > 20 | – | – | –
COc1ccc(NC(=O)CC(C)(C)NCC(=O)N2CCC[C@H]2C#N)cc1 | > 20 | > 20 | > 20 | – | – | –
C[C@H](CC(=O)NC(C)(C)c1ccccc1)NCC(=O)N1CCC[C@H]1C#N | > 20 | > 20 | – | – | – | –
COc1ccc(CCNC(=O)CC(C)(C)NCC(=O)N2CCC[C@H]2C#N)cc1OC | > 20 | > 20 | > 20 | – | – | –
CC(C)(CC(=O)NCCc1ccc(C(F)(F)F)cc1)NCC(=O)N1CCC[C@H]1C#N | > 20 | > 20 | > 20 | – | – | –
CC(C)(CC(=O)NC(C)(C)c1ccccc1)NCC(=O)N1CCC[C@H]1C#N | > 20 | > 20 | > 20 | – | – | –
CC(C)(CC(=O)NCCc1ccccc1)NCC(=O)N1CCC[C@H]1C#N | > 20 | > 20 | > 20 | – | – | –
Cc1ccc(NC(=O)CC(C)(C)NCC(=O)N2CCC[C@H]2C#N)cc1C | > 20 | > 20 | > 20 | – | – | –
CC(C)(CC(=O)Nc1ccccc1)NCC(=O)N1CCC[C@H]1C#N | > 20 | > 20 | > 20 | – | – | –
CC(C)(CC(=O)Nc1ccc(-c2ccccc2)cc1)NCC(=O)N1CCC[C@H]1C#N | > 20 | 0.8 | > 20 | – | – | –
C[C@@H](CC(=O)NC(C)(C)c1ccccc1)NCC(=O)N1CCC[C@H]1C#N | – | > 20 | – | – | – | –

More lines, main results first:

IC50 [1] [µM] | IC50 [2] [µM] | IC50 [3] [µM] | inhibition [5] [%] | inhibition [6] [%] | SMILES | inhibition [4]
> 20 | > 20 | > 20 | – | – | CC(C)(CC(=O)NC(C)(C)Cc1ccccc1)NCC(=O)N1CCC[C@H]1C#N | –
> 20 | > 20 | > 20 | – | – | CC(C)(CC(=O)NCCc1ccccc1C(F)(F)F)NCC(=O)N1CCC[C@H]1C#N | –
> 20 | – | – | – | – | N#C[C@@H]1CCCN1C(=O)CNCCC(=O)NCc1ccccc1 | –
> 20 | > 20 | > 20 | – | – | CC(C)(CC(=O)Nc1ccc(F)c(F)c1)NCC(=O)N1CCC[C@H]1C#N | –
> 20 | – | – | – | – | N#C[C@@H]1CCCN1C(=O)CNCCC(=O)NCCc1ccccc1 | –
> 20 | > 20 | > 20 | – | – | COc1ccc(NC(=O)CC(C)(C)NCC(=O)N2CCC[C@H]2C#N)c(OC)c1OC | –
> 20 | > 20 | – | – | – | CC(C)(NC(=O)CCNCC(=O)N1CCC[C@H]1C#N)c1ccccc1 | –
> 20 | > 20 | > 20 | – | – | Cc1ccc(CCNC(=O)CC(C)(C)NCC(=O)N2CCC[C@H]2C#N)cc1 | –
> 20 | > 20 | > 20 | > 50 | > 80 | COc1ccc(NC(=O)CC(C)(C)NCC(=O)N2CCC[C@H]2C#N)cc1OC | Active
> 20 | > 20 | > 20 | – | – | CC(C)(CC(=O)NCCc1ccc(Cl)c(Cl)c1)NCC(=O)N1CCC[C@H]1C#N | –
> 20 | > 20 | > 20 | – | – | CC(C)(CC(=O)NCc1ccccc1)NCC(=O)N1CCC[C@H]1C#N | –
> 20 | > 20 | > 20 | – | – | CC(C)(CC(=O)Nc1ccc(F)cc1)NCC(=O)N1CCC[C@H]1C#N | –
> 20 | > 20 | > 20 | – | – | CC(C)(CC(=O)NCc1ccccn1)NCC(=O)N1CCC[C@H]1C#N | –
